Assays:
Format in all cases: functional
[1] = system: Staphylococcus epidermidis; experiment: Antimicrobial activity against methicillin-susceptible Staphylococcus epidermidis clinical isolate after 18 to 22 hrs by broth microdilution method in presence of beta-lactamase inhibitor Tazobactam
Outline: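 CLSI broth microdilution of piperacillin-tazobactam in Mueller-Hinton II broth with serial dilutions. Inoculum was 10^5 CFU/ml. Incubation was 18 to 22 h at 35°C in ambient air. MIC was read as the lowest concentration giving complete inhibition of growth visible to the unaided eye.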

Haemophilus influenzae = experiment: Antimicrobial activity against beta-lactamase-negative Haemophilus influenzae clinical isolate after 18 to 22 hrs by broth microdilution method in presence of beta-lactamase inhibitor Tazobactam
Outline: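 […] was used for CLSI broth microdilution with piperacillin-tazobactam. Inoculum was 10^5 CFU/ml, incubated 18 to 22 h at 35°C in ambient air. MIC was the lowest concentration with no growth visible to the unaided eye.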

Enterobacter cloacae [2] = experiment: Antimicrobial activity against Enterobacter cloacae clinical isolate after 18 to 22 hrs by broth microdilution method in presence of beta-lactamase inhibitor BLI-489
Outline: (§1)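 CLSI broth microdilution in Mueller-Hinton II broth. Piperacillin serial dilutions were combined with BLI-489 held constant at 4 μg/ml. Inoculum was 10^5 CFU/ml. Plates were incubated 18 to 22 h at 35°C in ambient air. MIC was the lowest concentration completely inhibiting growth seen by the unaided eye. Piperacillin-tazobactam interpretive criteria were applied.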

Acinetobacter baumannii = experiment: Antimicrobial activity against Acinetobacter baumannii clinical isolate after 18 to 22 hrs by broth microdilution method in presence of beta-lactamase inhibitor Tazobactam
Outline: (§2)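 Piperacillin-tazobactam was tested on recent clinical isolates by CLSI broth microdilution in Mueller-Hinton II broth, with tazobactam at constant 4 μg/ml. Wells held 10^5 CFU/ml and were incubated 18 to 22 h at 35°C in ambient air. MIC was the lowest concentration with no growth visible to the unaided eye.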

Serratia marcescens = experiment: Antimicrobial activity against AmpC beta-lactamase-producing Serratia marcescens clinical isolate after 18 to 22 hrs by broth microdilution method in presence of beta-lactamase inhibitor Tazobactam; outline: as §2
Streptococcus pneumoniae = experiment: Antimicrobial activity against penicillin-susceptible Streptococcus pneumoniae clinical isolate after 18 to 22 hrs by broth microdilution method in presence of beta-lactamase inhibitor Tazobactam
Outline: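 Broth microdilution per CLSI in Mueller-Hinton II broth supplemented with 5% lysed horse blood, using serial dilutions of piperacillin-tazobactam. Inoculum was 10^5 CFU/ml. Incubation was 18 to 22 h at 35°C in ambient air. MIC was the lowest concentration with no growth visible to the unaided eye.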

Moraxella catarrhalis = experiment: Antimicrobial activity against Moraxella catarrhalis clinical isolate after 18 to 22 hrs by broth microdilution method in presence of beta-lactamase inhibitor BLI-489
Outline: (§3)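 CLSI broth microdilution in Mueller-Hinton II broth. Serial dilutions of piperacillin were tested with BLI-489 held at a constant 4 μg/ml. Inoculum was 10^5 CFU/ml. Plates were incubated 18 to 22 h at 35°C in ambient air. MIC was the lowest concentration giving complete growth inhibition by unaided eye.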

[3] = system: Stenotrophomonas maltophilia; experiment: Antimicrobial activity against Stenotrophomonas maltophilia clinical isolate after 18 to 22 hrs by broth microdilution method in presence of beta-lactamase inhibitor BLI-489; outline: as §3
[4] = system: Staphylococcus epidermidis; experiment: Antimicrobial activity against methicillin-resistant Staphylococcus epidermidis clinical isolate after 18 to 22 hrs by broth microdilution method in presence of beta-lactamase inhibitor Tazobactam
Outline: (§4)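 CLSI broth microdilution in Mueller-Hinton II broth. Antibiotic in serial dilution with the β-lactamase inhibitor held at a constant 4 μg/ml. Inoculum 10^5 CFU/ml. Incubated 18 to 22 h at 35°C in ambient air.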

Citrobacter koseri = experiment: Antimicrobial activity against Citrobacter koseri clinical isolate after 18 to 22 hrs by broth microdilution method in presence of beta-lactamase inhibitor BLI-489; outline: as §1
Enterococcus faecalis [5] = experiment: Antimicrobial activity against Enterococcus faecalis clinical isolate after 18 to 22 hrs by broth microdilution method in presence of beta-lactamase inhibitor BLI-489; outline: as §1
[6] = system: Haemophilus parainfluenzae; experiment: Antimicrobial activity against Haemophilus parainfluenzae clinical isolate after 18 to 22 hrs by broth microdilution method in presence of beta-lactamase inhibitor BLI-489
Outline: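 Haemophilus isolates were tested in Haemophilus test medium by CLSI broth microdilution. Serial piperacillin dilutions carried BLI-489 fixed at 4 μg/ml. Inoculum was 10^5 CFU/ml, incubated 18 to 22 h at 35°C in ambient air. MIC was the lowest concentration completely inhibiting growth by eye.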

Streptococcus agalactiae = experiment: Antimicrobial activity against Streptococcus agalactiae clinical isolate after 18 to 22 hrs by broth microdilution method in presence of beta-lactamase inhibitor Tazobactam
Outline: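 Streptococcal isolates were tested with piperacillin-tazobactam by CLSI broth microdilution in Mueller-Hinton II broth supplemented with 5% lysed horse blood. Inoculum was 10^5 CFU/ml, incubated 18 to 22 h at 35°C in ambient air. Visual endpoint: lowest concentration with complete inhibition.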

Klebsiella aerogenes = experiment: Antimicrobial activity against AmpC beta-lactamase-producing Enterobacter aerogenes clinical isolate after 18 to 22 hrs by broth microdilution method in presence of beta-lactamase inhibitor Tazobactam; outline: as §2
Parvimonas micra = experiment: Antimicrobial activity against Peptostreptococcus micros clinical isolate after 18 to 22 hrs by broth microdilution method in presence of beta-lactamase inhibitor Tazobactam
Enterobacter cloacae [7] = experiment: Antimicrobial activity against AmpC beta-lactamase-producing Enterobacter cloacae clinical isolate after 18 to 22 hrs by broth microdilution method in presence of beta-lactamase inhibitor Tazobactam; outline: as §2
Klebsiella pneumoniae = experiment: Antimicrobial activity against AmpC- producing Klebsiella pneumoniae clinical isolate after 18 to 22 hrs by broth microdilution method in presence of beta-lactamase inhibitor Tazobactam; outline: as §2
[8] = system: Bacteroides thetaiotaomicron; experiment: Antimicrobial activity against Bacteroides thetaiotaomicron clinical isolate after 18 to 22 hrs by broth microdilution method in presence of beta-lactamase inhibitor Tazobactam
Enterococcus faecalis [9] = experiment: Antimicrobial activity against vancomycin-resistant Enterococcus faecalis clinical isolate after 18 to 22 hrs by broth microdilution method in presence of beta-lactamase inhibitor Tazobactam; outline: as §4
[10] = system: Peptostreptococcus anaerobius; experiment: Antimicrobial activity against Peptostreptococcus anaerobius clinical isolate after 18 to 22 hrs by broth microdilution method in presence of beta-lactamase inhibitor BLI-489

Work on CCN1CCN(C(=O)N[C@@H](C(=O)N[C@@H]2C(=O)N3[C@@H]2SC(C)(C)[C@@H]3C(=O)O)c2ccccc2)C(=O)C1=O [PIPERACILLIN] yielded an MIC50 [1] of 0.25 µg/mL, an MIC90 [1] of 0.5 µg/mL and an MIC50 (Haemophilus influenzae) of 0.008 µg/mL. The MIC90 (Haemophilus influenzae) was 0.03 µg/mL, the MIC50 (Enterobacter cloacae [2]) was 2 µg/mL and the MIC90 (Enterobacter cloacae [2]) was 16 µg/mL. For the same molecule, the MIC50 (Acinetobacter baumannii) was > 128 µg/mL, the MIC90 (Acinetobacter baumannii) was > 128 µg/mL and the MIC50 (Serratia marcescens) was 8 µg/mL. It also gave an MIC90 (Serratia marcescens) of 16 µg/mL, an MIC50 (Streptococcus pneumoniae) of 0.008 µg/mL and an MIC90 (Streptococcus pneumoniae) of 0.015 µg/mL. For the same molecule, the MIC (Moraxella catarrhalis) was ≤ 0.004 µg/mL, the MIC50 (Moraxella catarrhalis) was ≤ 0.004 µg/mL and the MIC90 (Moraxella catarrhalis) was 0.015 µg/mL. For the same molecule, the MIC50 [3] was > 128 µg/mL, the MIC90 [3] was > 128 µg/mL and the MIC50 [4] was 1 µg/mL. For the same molecule, the MIC90 [4] was 8 µg/mL, the MIC50 (Citrobacter koseri) was 2 µg/mL and the MIC90 (Citrobacter koseri) was 8 µg/mL. For the same molecule, the MIC50 (Enterococcus faecalis [5]) was 2 µg/mL, the MIC90 (Enterococcus faecalis [5]) was 4 µg/mL and the MIC [6] was ≤ 0.004 µg/mL. The MIC50 [6] was ≤ 0.004 µg/mL, the MIC90 [6] was ≤ 0.004 µg/mL and the MIC50 (Streptococcus agalactiae) was 0.12 µg/mL. The MIC90 (Streptococcus agalactiae) was 0.25 µg/mL, the MIC (Klebsiella aerogenes) was > 8 µg/mL and the MIC50 (Klebsiella aerogenes) was 4 µg/mL. The MIC90 (Klebsiella aerogenes) was 16 µg/mL, the MIC50 (Parvimonas micra) was 0.03 µg/mL and the MIC90 (Parvimonas micra) was 0.25 µg/mL. It also gave an MIC50 (Enterobacter cloacae [7]) of 8 µg/mL, an MIC90 (Enterobacter cloacae [7]) of 32 µg/mL and an MIC50 (Klebsiella pneumoniae) of 32 µg/mL. The MIC90 (Klebsiella pneumoniae) was > 128 µg/mL, the MIC50 [8] was 4 µg/mL and the MIC90 [8] was 8 µg/mL. The MIC50 (Enterococcus faecalis [9]) was 2 µg/mL, the MIC90 (Enterococcus faecalis [9]) was > 128 µg/mL and the MIC [10] was ≤ 0.015 µg/mL. The MIC50 [10] was ≤ 0.015 µg/mL and the MIC90 [10] was ≤ 0.015 µg/mL.

Reference: ChEMBL document CHEMBL1629583, “Establishment of in vitro susceptibility testing methodologies and comparative activities of piperacillin in combination with the penem {beta}-lactamase inhibitor BLI-489” (2009)
